Reference: ChEMBL document CHEMBL4190236, “New arylpyrazoline-coumarins: Synthesis and anti-inflammatory activity” (Eur J Med Chem, 2017)
Blank lines part the entries; values can stand above or below the compound they belong to. Calls of active or inactive are those of the source. No cut-off for these calls is given here.

Experiments:
[1] = biological target: Transcription factor p65 (Mus musculus) (UniProt Q04207); experiment: Inhibition of LPS-induced NFkB activation in mouse RAW264.7 cells assessed as reduction in nuclear translocation of p65 at 20 uM preincubated for 1 hr followed by LPS stimulation measured after 3 hrs by Western blot method; assay type: cell-based
Rattus norvegicus [2] = experiment: Anti-inflammatory activity in Sprague-Dawley rat assessed as inhibition of carrageenan-induced paw edema at 10 mg/kg, po administered 30 mins prior to carrageenan challenge measured after 5 hrs relative to control; assay type: functional
Summary of the method: (§1)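 Male rats given test agent or diclofenac orally at 10 mg/kg, suspended in 0.5% Na CMC, 30 min before 0.1 mL of 1% (w/v) carrageenan injected into right hind paw. Vehicle control received 0.5% sodium CMC. Paw thickness measured at 1, 3 and 5 h. % inhibition calculated from paw oedema of treated versus control group. Table gives n = 5.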

RAW264.7 [3] = experiment: Anti-inflammatory activity in mouse RAW264.7 cells assessed as inhibition of LPS-induced TNFalpha release at 10 uM preincubated for 1 hr followed by LPS stimulation measured after 24 hrs by ELISA relative to control; assay type: functional
Summary of the method: (§2)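 RAW264.7 cells (DMEM, 10% FBS, 37 °C, 5% CO2) plated at 7 × 10^4 cells/well and grown 24 h, then serum-starved 2.5 h. Exposed to 10 µM compound for 1 h, then LPS 1 µg/mL for 24 h. TNF-α or IL-6 in the medium quantified by mouse ELISA. Cytokine amount normalized to protein of viable cell pellets. Expressed as % inhibition.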

RAW264.7 [4] = experiment: Anti-inflammatory activity in mouse RAW264.7 cells assessed as inhibition of LPS-induced IL-6 release at 10 uM preincubated for 1 hr followed by LPS stimulation measured after 24 hrs by ELISA relative to control; assay type: functional; summary of the method: as §2
Rattus norvegicus [5] = experiment: Anti-inflammatory activity in Sprague-Dawley rat assessed as inhibition of carrageenan-induced paw edema at 10 mg/kg, po administered 30 mins prior to carrageenan challenge measured after 1 hr relative to control; assay type: functional; summary of the method: as §1
Rattus norvegicus [6] = experiment: Anti-inflammatory activity in Sprague-Dawley rat assessed as inhibition of carrageenan-induced paw edema at 10 mg/kg, po administered 30 mins prior to carrageenan challenge measured after 3 hrs relative to control; assay type: functional; summary of the method: as §1
RAW264.7 [7] = experiment: Anti-inflammatory activity in mouse RAW264.7 cells assessed as inhibition of LPS-induced IL-6 release preincubated for 1 hr followed by LPS stimulation measured after 24 hrs by ELISA; assay type: functional, cell-based
Summary of the method: (§3)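 Serum-starved (2.5 h) RAW264.7 cells were pretreated 1 h with a range of compound concentrations, then given LPS 1 µg/mL for 24 h. TNF-α or IL-6 in the medium was quantified by mouse ELISA and normalized to protein of viable cell pellets.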

[8] = biological target: Mitogen-activated protein kinase kinase kinase 7 (Mus musculus) (UniProt Q62073); experiment: Inhibition of TAK1 in mouse RAW264.7 cells assessed as inhibition of LPS-induced NFkB activation by measuring reduction in nuclear translocation of p65 at 2.5 to 10 uM preincubated for 1 hr followed by LPS stimulation measured after 3 hrs by Western blot method
Rattus norvegicus [9] = experiment: Anti-inflammatory activity in po dosed adjuvant-induced Sprague-Dawley rat arthritis model assessed as reduction in bone destruction administered once daily from day 14 to 28 post-immunization measured by H and E staining based histopathological analysis; assay type: functional, organism-based
Summary of the method: (§4)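 Male SD rats (180–200 g), 8 per group. Arthritis induced by one intradermal injection of 0.1 mL CFA (heat-killed M. butyricum in paraffin oil, 10 mg/mL) into the right hind paw. Test agent at 45 or 90 mg/kg, aspirin 50 mg/kg, in 0.5% CMC-Na, given intragastrically once daily on days 14–28. Right ankle joints taken at day 28, fixed, EDTA-decalcified, cut at 5 µm and H&E stained.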

[10] = biological target: Mitogen-activated protein kinase kinase kinase 7 (Mus musculus) (UniProt Q62073); experiment: Inhibition of TAK1 in mouse RAW264.7 cells assessed as reduction in LPS-induced MAPK p38 phosphorylation preincubated for 1 hr followed by LPS stimulation measured after 30 mins by Western blot method
Rattus norvegicus [11] = experiment: Anti-inflammatory activity in po dosed adjuvant-induced Sprague-Dawley rat arthritis model assessed as reduction in synovial hyperplasia administered once daily from day 14 to 28 post-immunization measured by H and E staining based histopathological analysis; assay type: functional, organism-based; summary of the method: as §4
RAW264.7 [12] = experiment: Anti-inflammatory activity in mouse RAW264.7 cells assessed as inhibition of LPS-induced TNFalpha release preincubated for 1 hr followed by LPS stimulation measured after 24 hrs by ELISA; assay type: functional, cell-based; summary of the method: as §3
RAW264.7 [13] = experiment: Anti-inflammatory activity in mouse RAW264.7 cells assessed as inhibition of LPS-induced iNOS protein expression preincubated for 1 hr followed by LPS stimulation measured after 24 hrs by Western blot method; assay type: functional, cell-based
Summary of the method: (§5)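 Cells grown 24 h, serum-starved 2.5 h, pretreated 1 h with compound, then LPS 1 µg/mL for 24 h. Lysed in RIPA on ice, run on 10% SDS-PAGE, transferred to PVDF. Probed overnight at 4 °C with primary antibody for iNOS (130 kDa) or COX-2 (72 kDa), then HRP secondary. β-actin as loading control. At least three independent experiments.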

RAW264.7 [14] = experiment: Anti-inflammatory activity in mouse RAW264.7 cells assessed as inhibition of LPS-induced nitric oxide production preincubated for 1 hr followed by LPS stimulation measured after 24 hrs by Griess assay; assay type: functional, cell-based
Summary of the method: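 Griess nitrite assay. RAW264.7 cells pretreated 1 h with compound, then LPS 1 µg/mL for 24 h. Supernatant mixed 1:1 with Griess reagent, OD read at 540 nm against a NaNO2 standard curve. At least three independent experiments, each in duplicate.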

RAW264.7 [15] = experiment: Anti-inflammatory activity in mouse RAW264.7 cells assessed as inhibition of LPS-induced COX2 protein expression preincubated for 1 hr followed by LPS stimulation measured after 24 hrs by Western blot method; assay type: functional, cell-based; summary of the method: as §5
RAW264.7 [16] = experiment: Cytotoxicity against mouse RAW264.7 cells assessed reduction in cell viability at 10 to 40 uM by MTT assay; assay type: cell-based; details: raw264.7, 40 µM
Rattus norvegicus [17] = experiment: Anti-inflammatory activity in po dosed adjuvant-induced Sprague-Dawley rat arthritis model assessed as reduction in inflammatory cell infilteration administered once daily from day 14 to 28 post-immunization measured by H and E staining based histopathological analysis; assay type: functional, organism-based; summary of the method: as §4
[18] = biological target: Mitogen-activated protein kinase kinase kinase 7 (Mus musculus) (UniProt Q62073); experiment: Inhibition of LPS-induced TAK1 phosphorylation in mouse RAW264.7 cells preincubated for 1 hr followed by LPS stimulation measured after 30 min by Western blot method
[19] = biological target: Mitogen-activated protein kinase kinase kinase 7 (Mus musculus) (UniProt Q62073); experiment: Inhibition of TAK1 in mouse RAW264.7 cells assessed as inhibition of LPS-induced NFkB activation by measuring reduction in nuclear translocation of p65 at 2.5 to 10 uM preincubated for 1 hr followed by LPS stimulation measured after 3 hrs by DAPI staining based immunofluorescence assay

Sequence of Mitogen-activated protein kinase kinase kinase 7 (Mus musculus) (Q62073 whole entry, looked up): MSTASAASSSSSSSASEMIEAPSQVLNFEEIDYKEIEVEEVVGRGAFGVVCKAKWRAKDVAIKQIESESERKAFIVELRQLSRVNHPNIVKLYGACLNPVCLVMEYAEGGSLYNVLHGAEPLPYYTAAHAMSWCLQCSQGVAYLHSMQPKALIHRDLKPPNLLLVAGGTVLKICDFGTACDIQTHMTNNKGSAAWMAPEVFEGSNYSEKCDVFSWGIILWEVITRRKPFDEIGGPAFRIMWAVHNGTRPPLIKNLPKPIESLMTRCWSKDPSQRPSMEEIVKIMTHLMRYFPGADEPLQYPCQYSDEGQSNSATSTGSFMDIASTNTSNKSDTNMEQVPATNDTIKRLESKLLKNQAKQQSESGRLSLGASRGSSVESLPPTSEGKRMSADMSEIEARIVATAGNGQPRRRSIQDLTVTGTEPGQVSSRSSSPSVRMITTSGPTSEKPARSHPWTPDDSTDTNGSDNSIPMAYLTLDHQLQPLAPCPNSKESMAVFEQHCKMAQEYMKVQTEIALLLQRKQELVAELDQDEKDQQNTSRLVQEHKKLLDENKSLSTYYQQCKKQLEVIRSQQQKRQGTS
Sequence of Transcription factor p65 (Mus musculus) (Q04207 whole entry): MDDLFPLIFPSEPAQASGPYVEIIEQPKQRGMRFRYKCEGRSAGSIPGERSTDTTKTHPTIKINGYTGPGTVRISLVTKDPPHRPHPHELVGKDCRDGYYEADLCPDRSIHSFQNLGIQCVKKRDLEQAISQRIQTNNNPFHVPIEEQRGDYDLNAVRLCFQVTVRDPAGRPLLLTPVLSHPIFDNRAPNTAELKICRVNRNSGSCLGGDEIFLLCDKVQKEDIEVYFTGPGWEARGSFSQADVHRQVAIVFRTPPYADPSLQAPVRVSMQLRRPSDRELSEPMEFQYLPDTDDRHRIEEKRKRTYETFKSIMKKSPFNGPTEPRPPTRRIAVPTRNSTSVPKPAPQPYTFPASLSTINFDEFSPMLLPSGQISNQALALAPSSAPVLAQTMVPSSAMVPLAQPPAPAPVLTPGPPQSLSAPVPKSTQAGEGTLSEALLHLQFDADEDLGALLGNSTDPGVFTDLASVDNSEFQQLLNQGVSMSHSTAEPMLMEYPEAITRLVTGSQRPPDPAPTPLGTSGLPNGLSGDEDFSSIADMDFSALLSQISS

inhibition [1]: Active
SMILES: Cc1ccc(S(=O)(=O)/C=C/C#N)cc1

SMILES: C=CCN(CC=C)CC(=O)N1N=C(c2cc3ccccc3oc2=O)CC1c1ccccc1C(F)(F)F (stereo not drawn)
inhibition in vivo at 10 mg/kg (Rattus norvegicus [2]): 45%
inhibition (RAW264.7 [3]): Active
inhibition (RAW264.7 [4]): Active
inhibition in vivo at 10 mg/kg (Rattus norvegicus [5]): 28%
inhibition in vivo at 10 mg/kg (Rattus norvegicus [6]): 49%

SMILES: O=C(CN1CCCCC1)N1N=C(c2cc3ccccc3oc2=O)CC1c1ccc(C(F)(F)F)cc1 (stereo not drawn)
inhibition in vivo at 10 mg/kg (Rattus norvegicus [2]): 36%
inhibition (RAW264.7 [3]): Active
inhibition (RAW264.7 [4]): Active
inhibition in vivo at 10 mg/kg (Rattus norvegicus [5]): 32%
inhibition in vivo at 10 mg/kg (Rattus norvegicus [6]): 41%

SMILES: O=C(O)Cc1ccccc1Nc1c(Cl)cccc1Cl [DICLOFENAC]
inhibition in vivo at 10 mg/kg (Rattus norvegicus [2]): 48%
inhibition in vivo at 10 mg/kg (Rattus norvegicus [5]): 41%
inhibition in vivo at 10 mg/kg (Rattus norvegicus [6]): 77%

IC50 (RAW264.7 [7]): 14.2 µM
inhibition [8]: Active
inhibition [10]: Dose-dependent effect
IC50 (RAW264.7 [12]): 16.8 µM
inhibition [18]: Dose-dependent effect
inhibition [19]: Active
SMILES: COc1ccc(-c2coc3cc(OCC(=O)N4N=C(c5cc6ccccc6oc5=O)CC4c4ccc(C(F)(F)F)cc4)ccc3c2=O)cc1 (stereo not drawn)
inhibition in vivo at 10 mg/kg (Rattus norvegicus [2]): 59%
inhibition at 10 µM (RAW264.7 [3]): 40.4%
inhibition at 10 µM (RAW264.7 [4]): 41.2%
Activity (Rattus norvegicus [9]): Dose-dependent effect
inhibition in vivo at 10 mg/kg (Rattus norvegicus [5]): 49%
Activity (Rattus norvegicus [11]): Dose-dependent effect
inhibition in vivo at 10 mg/kg (Rattus norvegicus [6]): 60%
Activity (RAW264.7 [13]): Dose-dependent effect
Activity (RAW264.7 [14]): Dose-dependent effect
Activity (RAW264.7 [15]): Dose-dependent effect
Activity (RAW264.7 [16]): Non-Toxic
Activity (Rattus norvegicus [17]): Dose-dependent effect

SMILES: CC(C)NCC(=O)N1N=C(c2cc3ccccc3oc2=O)CC1c1ccccc1C(F)(F)F (stereo not drawn)
inhibition in vivo at 10 mg/kg (Rattus norvegicus [2]): 13%
inhibition in vivo at 10 mg/kg (Rattus norvegicus [5]): 17%
inhibition in vivo at 10 mg/kg (Rattus norvegicus [6]): 20%

SMILES: Cc1ccc(-c2cc(C(F)(F)F)nn2-c2ccc(S(N)(=O)=O)cc2)cc1 [CELECOXIB]
inhibition in vivo at 10 mg/kg (Rattus norvegicus [2]): 61%
inhibition in vivo at 10 mg/kg (Rattus norvegicus [5]): 55%
inhibition in vivo at 10 mg/kg (Rattus norvegicus [6]): 59%
